Bioassay records: PubChem, Broad Institute
Hits are enriched below; roughly 5.8% of the tested compounds scored in any of these assays.
T cruzi growth-1: blocks T. cruzi growth in NIH3T3 culture. T. cruzi beta-gal in NIH3T3, GalScreen luminescence, 90 h. inhibition, % at 8.34 µM. 77,000 tested, 5.9% active. AID 624255;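 active means mean inhibition above about 93%, with at least 55% of replicates each passing it, limit read from the data, passing the limit was not always enough; inconclusive means only one of those two conditions holds; inactive means neither condition holds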
Pf Dd2 inh: blocks growth of Plasmodium falciparum Dd2 parasites. 94,000 tested, 2.3% active. P. falciparum Dd2 growth, SYBR Green, 72 h; hits give low values. activity change, % at 10 µM; in the data active means activity change below about -80%; inconclusive means no clear call, values can overlap the other calls
IDH1 R132H inh: inhibitors of human IDH1 R132H. IDH1 R132H reductase, diaphorase/resazurin fluorescence, 60 min. inhibition, % at 10 µM. 70,000 tested, 0.18% active. O75874; in the data active means inhibition above about 34%; inconclusive means no clear call, values can overlap the other calls; inactive means below about 11%;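 further: 0% = DMSO and 100% = no enzyme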
Target sequence (O75874 whole entry R132H): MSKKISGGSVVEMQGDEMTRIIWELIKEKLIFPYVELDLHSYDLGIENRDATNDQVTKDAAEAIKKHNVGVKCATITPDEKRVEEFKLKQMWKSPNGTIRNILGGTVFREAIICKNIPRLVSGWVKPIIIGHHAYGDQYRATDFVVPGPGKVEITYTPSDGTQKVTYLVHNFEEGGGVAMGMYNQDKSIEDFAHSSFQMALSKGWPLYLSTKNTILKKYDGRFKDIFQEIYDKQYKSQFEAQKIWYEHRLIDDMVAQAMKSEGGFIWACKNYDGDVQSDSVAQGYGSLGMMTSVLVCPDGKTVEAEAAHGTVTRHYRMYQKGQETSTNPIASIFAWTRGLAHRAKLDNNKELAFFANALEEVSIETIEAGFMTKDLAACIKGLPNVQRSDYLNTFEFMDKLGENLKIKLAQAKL
KDM4C inh: inhibitors of human demethylase GASC-1 KDM4C; GST-KDM4C 2-372, H3K9me3 peptide, LANCE TR-FRET; 96,000 tested, 0.15% active; inhibition, % at 12.5 µM; Q9H3R0; AID 720574;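 active means mean replicate inhibition above about 25%, with at least 55% of replicates also reaching it, limit read from the data, passing the limit was not always enough; inconclusive means only one of those two conditions met; inactive means neither condition met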
Target sequence (Q9H3R0 2-372 limits assumed): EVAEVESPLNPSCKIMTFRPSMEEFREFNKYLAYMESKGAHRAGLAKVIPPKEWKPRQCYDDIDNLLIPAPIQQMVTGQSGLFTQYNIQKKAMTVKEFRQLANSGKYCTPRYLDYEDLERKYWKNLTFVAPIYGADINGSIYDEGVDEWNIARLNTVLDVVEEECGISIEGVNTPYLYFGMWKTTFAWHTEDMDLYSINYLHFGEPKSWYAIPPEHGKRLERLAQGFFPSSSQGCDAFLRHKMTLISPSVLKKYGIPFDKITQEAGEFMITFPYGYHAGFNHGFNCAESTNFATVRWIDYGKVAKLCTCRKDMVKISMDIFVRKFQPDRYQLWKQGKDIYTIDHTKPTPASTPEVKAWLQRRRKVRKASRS
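System: N-terminal GST-fused human GASC-1 (KDM4C) fragment, residues 2-372; amount: enzyme final amount 10 nM; incubation: reaction 30 min RT, detection step 1 h RT; medium: HEPES buffer, pH 7.5, plus ascorbate; technique: LANCE TR-FRET, Eu antibody, ULight-streptavidin, EDTA, ex 340 nm, em 618/671 nm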
T cruzi growth-2: blocks T. cruzi growth in NIH3T3 host cells. AID 651739. 5,600 tested, 72% active. shares compounds with T cruzi growth-1. inhibition, % at 8.35 µM. T. cruzi beta-gal in NIH3T3, GalScreen luminescence, 90 h;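 active means mean replicate inhibition above about 95% and at least 55% of replicates individually reaching it, limit read from the data; inconclusive means only one of the two criteria is met; inactive means neither criterion is met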
T cruzi growth-3: blocks T. cruzi growth in NIH3T3 host cells; shares compounds with T cruzi growth-1; T. cruzi beta-gal in NIH3T3, GalScreen luminescence, 90 h; inhibition, % at 2.09 µM; 5,600 tested, 21% active;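 active means mean inhibition above about 95%, with at least 55% of replicates also reaching it, limit read from the data; inconclusive means meets just one of the two conditions; inactive means meets neither condition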;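 further: plate controls were neutral control median for no effect and positive control median for full effect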
3T3 cytotox: cytotoxicity in mouse NIH/3T3 fibroblasts; shares compounds with T cruzi growth-1; NIH/3T3 viability, CellTiter-Glo ATP luminescence, 90 h; cytotoxicity (signal decrease), % at 8.35 µM; 5,600 tested, 14% active; AID 651742;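 active means mean signal decrease across replicates above about 35% based on untreated-well scatter, with enough replicates individually passing, limit read from the data; inconclusive means no rule stated though some were filed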;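 further: 0% = median of neutral control wells and 100% = median of positive control wells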
NIH3T3 tox 2: NIH/3T3 (mouse) viability loss; shares compounds with T cruzi growth-1; NIH/3T3 viability, CellTiter-Glo ATP luminescence, 90 h; inhibition, % at 24.9 µM; 5,600 tested, 56% active;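 active means mean loss of cell viability signal at or above a set limit, and enough replicates individually reaching it; inconclusive means meets only the mean limit or only the replicate share; inactive means meets neither condition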;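 further: 0% = median of neutral control wells and 100% = median of positive control wells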
Active calls of the source: *; ? = inconclusive; . = no result shown.

SMILES	T cruzi growth-1	Pf Dd2 inh	IDH1 R132H inh	KDM4C inh	T cruzi growth-2	T cruzi growth-3	3T3 cytotox	NIH3T3 tox 2
CC(=O)N1CCCCN2[C@H](CO)[C@@H](c3ccc(-c4ccc(C)cc4)cc3)[C@H]2C1	105.7*	36.8	.	-0.9	2.6	-15.2	20.9	73.8*
C[C@H](CO)N1C[C@H](C)[C@@H](CN(C)C)OCc2ccccc2-c2c(n(C)c3ccccc23)C1=O	?	-22.6	0.4	2.1	12.3	24.8	-4.0	12.8
COCCNC(=O)C[C@@H]1C[C@H]2c3cc(NC(=O)Nc4ccc(C(F)(F)F)cc4)ccc3O[C@H]2[C@H](CO)O1	123.2*	-67.7	-0.1	0.2	42.3	-2.2	-14.0	-2.2
COc1ccc(-c2ccc([C@H]3[C@H](C#N)N(C(=O)NC4CCCCC4)[C@H]3CO)cc2)cc1	101.3*	-24.3	.	-2.7	101.8*	56.4	26.0	75.5*
Cc1ccccc1S(=O)(=O)N1[C@H](C#N)[C@@H](c2ccc(-c3ccccc3)cc2)[C@@H]1CO	66.6	-2.1	.	0.4	.	.	.	.
COC(=O)CCCCCCC(=O)N/N=C/c1ccccc1[N+](=O)[O-]	.	.	-0.3	.	.	.	.	.
OCCN1CCN(C(=S)NCc2ccco2)CC1	.	.	-0.9	.	.	.	.	.
C[C@H](CO)N1C[C@H](C)[C@@H](CN(C)Cc2ccccc2)Oc2ccc(NS(=O)(=O)c3ccc(Cl)cc3)cc2CC1=O	94.8	-58.1	-0.2	-0.5	.	.	.	.
C[C@@H]1CN([C@H](C)CO)C(=O)c2ccccc2-c2ccccc2CO[C@H]1CN(C)S(=O)(=O)c1ccc(C(F)(F)F)cc1	95.7*	-51.7	.	-0.4	?	27.6	-3.6	20.0
CN(C)CC(=O)N1[C@H](CO)[C@@H](c2ccc(C#CC3CCCCC3)cc2)[C@@H]1C#N	99.0*	-19.6	.	-0.7	102.3*	65.9	-11.6	106.5*
Cn1c(=O)c2c(nc(Sc3nnc(N)s3)n2C)n(C)c1=O	.	.	0.1	.	.	.	.	.
CCOC(=O)c1c(NC(=O)c2cc(-c3cccnc3)nc3c(C)cc(C)cc23)sc(C(C)=O)c1C	.	.	0.3	.	.	.	.	.
COc1ccc(NC(=O)Nc2ccc3c(c2)C(=O)N([C@@H](C)CO)C[C@@H](C)[C@H](CN(C)S(=O)(=O)c2ccc(OC)cc2)OCCCC[C@@H](C)O3)cc1	84.5	-57.0	-0.6	-0.3	.	.	.	.
CC(C)CC#Cc1ccc([C@@H]2[C@@H](CO)N3CCCCN(C(=O)Nc4ccccc4)C[C@@H]23)cc1	111.2*	9.3	.	-1.0	96.6*	93.5	30.2	102.7*
C[C@@H]1CCCCO[C@@H](CN(C)S(=O)(=O)c2ccc(Cl)cc2)[C@H](C)CN([C@H](C)CO)C(=O)c2cc(NC(=O)C3CCCCC3)ccc2O1	108.3*	-85.9*	.	0.1	110.8*	113.4*	-5.8	-9.2
CCOc1ccc(NC(=O)CSc2nnc(-c3cccs3)n2C)cc1	.	.	0.6	.	.	.	.	.
C[C@@H]1CN([C@H](C)CO)C(=O)c2cc(NS(=O)(=O)c3ccc(Cl)cc3)ccc2O[C@@H](C)CCCCO[C@H]1CN(C)C(=O)Nc1ccc2c(c1)OCO2	.	-27.9	1.6	-0.2	.	.	.	.
C[C@@H]1CN([C@H](C)CO)S(=O)(=O)c2ccc(-c3ccccc3F)cc2O[C@@H]1CN(C)Cc1cccnc1	74.7	-5.4	4.7	2.2	.	.	.	.
O=C(C[C@H]1CC[C@@H]2[C@H](COC[C@H](O)CN2Cc2ccc3c(c2)OCO3)O1)Nc1ccc(-c2ccccc2)cc1	111.6*	-14.4	.	0.6	106.1*	35.4	4.9	50.4*
CC(C)CC#Cc1ccc2c(c1)O[C@H](CN(C)C(=O)NC1CCCC1)[C@@H](C)CN([C@@H](C)CO)S2(=O)=O	125.2*	3.2	-0.4	-1.5	102.6*	81.1	5.8	102.6*
C[C@@H]1CCCCO[C@H](CN(C)C(=O)Nc2ccccc2)[C@H](C)CN([C@H](C)CO)C(=O)c2cc(NC(=O)Cc3ccccc3)ccc2O1	28.7	-67.5	-0.2	0.2	.	.	.	.
COc1cccc(NC(=O)N(C)C[C@H]2Oc3cc(C#Cc4ccc(F)cc4)ccc3S(=O)(=O)N([C@@H](C)CO)C[C@H]2C)c1	116.4*	-48.8	.	0.4	89.2	101.5*	3.6	25.9
O=C(Nc1ccc(F)cc1)N1CCCCN2[C@H](CO)[C@H](c3ccc(-c4cccc(F)c4)cc3)[C@@H]2C1	117.8*	-3.1	.	-3.4	108.2*	85.1	16.7	71.8*
Cc1ccccc1NC(=O)COc1ccc(C)c([N+](=O)[O-])c1	.	.	0.0	.	.	.	.	.
COc1ccc(Cl)cc1NC(=O)COc1ccc([N+](=O)[O-])cc1	.	.	-0.4	.	.	.	.	.
SMILES	T cruzi growth-1	Pf Dd2 inh	IDH1 R132H inh	KDM4C inh	T cruzi growth-2	T cruzi growth-3	3T3 cytotox	NIH3T3 tox 2
Cc1sc2ncnc(SCC(=O)Nc3cccc(C(F)(F)F)c3)c2c1C	.	.	-0.5	.	.	.	.	.
C[C@@H]1CN([C@H](C)CO)C(=O)c2cc(NS(=O)(=O)c3ccc(F)cc3)ccc2O[C@@H](C)CCCCO[C@H]1CN(C)C(=O)Nc1ccc(F)cc1	29.6	-36.7	.	0.6	.	.	.	.
C[C@H](CO)N1C[C@H](C)[C@@H](CN(C)Cc2ccc(Cl)c(Cl)c2)Oc2ccc(NS(=O)(=O)c3ccc(Cl)cc3)cc2CC1=O	78.4	-26.0	3.5	0.2	.	.	.	.
CN(C)CC(=O)N1CCCCN2[C@H](CO)[C@@H](c3ccc(-c4cccnc4)cc3)[C@H]2C1	57.4	-65.7	.	-0.6	.	.	.	.
C[C@H]1CN([C@@H](C)CO)C(=O)c2cc(C3=CCCCC3)cnc2O[C@@H]1CN(C)Cc1ccccc1C(=O)O	108.0*	-6.8	.	-0.8	22.6	5.8	8.9	-23.6
COC(=O)C1=CO[C@@H](O[C@@H]2O[C@H](CO)[C@@H](O)[C@H](O)[C@H]2O)[C@H]2[C@@H]1C=CC21C=C(C(C)O)C(=O)O1 (stereo not given in full)	.	.	-0.1	.	.	.	.	.
C[C@H](CO)N1C[C@H](C)[C@@H](CN(C)Cc2ccc(C(=O)Nc3ccccc3N)cc2)Oc2c(NC(=O)Nc3ccc4c(c3)OCO4)cccc2C1=O	107.1*	-87.9*	.	-1.1	102.6*	88.3	-0.9	53.6*
COc1ccc(-c2csc3ncn(CC(=O)Nc4sc5c(c4C#N)CCC5)c(=O)c23)cc1OC	.	.	-0.4	.	.	.	.	.
Cc1cccc(NC(=O)C(=O)NCCCO)c1	.	.	1.7	.	.	.	.	.
COc1ccc(NC(=O)Nc2cccc3c2O[C@@H](CN(C)Cc2ccc(C(=O)O)cc2)[C@@H](C)CN([C@H](C)CO)C3=O)cc1	101.6*	0.9	-0.5	0.7	-19.5	-17.7	6.3	-9.6
Cn1c(Cc2ccccc2)nnc1Sc1ccc([N+](=O)[O-])cc1C(=O)N1CCOCC1	.	.	0.5	.	.	.	.	.
COc1ccccc1CNC(=O)C[C@H]1CC[C@H]2[C@@H](COC[C@H](O)CN2Cc2ccc3c(c2)OCO3)O1	104.0*	-22.5	.	1.5	43.3	19.6	10.5	15.0
O=C(Nc1ccc(F)cc1)N1CCCCN2[C@@H](CO)[C@@H](c3ccc(C#Cc4ccccc4)cc3)[C@@H]2C1	120.6*	-77.8	.	-4.1	108.0*	114.8*	117.7*	105.0*
